Results on 21 compounds are retold here after ChEMBL document CHEMBL2424622, “Development of amino-pyrimidine inhibitors of c-Jun N-terminal kinase (JNK): kinase profiling guided optimization of a 1,2,3-benzotriazole lead” (Bioorg Med Chem Lett, 2013).

Each structure is given as a SMILES string.

The test system of one data set is HCT-116. The data set can be described thus: Cytotoxicity against human HCT116 cells assessed as cell viability by WST-1 reduction assay. The class given is cell-based. Summed up:
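Cytotoxicity was measured in an HCT-116 cell proliferation assay as reduction of WST-1 reagent. Values are the mean of at least three experiments.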

The species named for a further data set is Homo sapiens. Briefly: Selectivity ratio of IC50 for human JNK2 to IC50 for human JNK1. Summed up:
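JNK1 and JNK2 activities were each measured as phosphorylation of GST-ATF2 (19–96) with [γ-33P]ATP, and IC50s were determined for each enzyme. The ratio is JNK2 IC50 over JNK1 IC50. IC50s are the mean of at least three experiments.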

Data set [1] concerns the target T1, Mitogen-activated protein kinase 9 (Homo sapiens, UniProt P45984).
Target sequence in this assay (P45984 whole entry): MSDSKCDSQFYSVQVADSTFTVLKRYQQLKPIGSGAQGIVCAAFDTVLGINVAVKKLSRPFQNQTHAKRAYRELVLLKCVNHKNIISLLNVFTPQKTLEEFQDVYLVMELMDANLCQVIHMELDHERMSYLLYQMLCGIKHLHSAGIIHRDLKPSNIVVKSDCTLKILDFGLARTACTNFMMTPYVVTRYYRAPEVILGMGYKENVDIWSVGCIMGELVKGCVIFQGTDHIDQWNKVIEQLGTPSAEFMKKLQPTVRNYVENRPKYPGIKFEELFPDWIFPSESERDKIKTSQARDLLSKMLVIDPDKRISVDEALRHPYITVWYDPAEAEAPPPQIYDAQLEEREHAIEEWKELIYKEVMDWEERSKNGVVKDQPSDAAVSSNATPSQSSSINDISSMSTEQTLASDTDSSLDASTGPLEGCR
For data set [2], the target named is c-Jun N-terminal kinase, JNK (Homo sapiens, UniProt P45983+P53779+P45984). The data set can be described thus: Inhibition of JNK in human SW1353 cells assessed as inhibition of TNFalpha-induced c-Jun phosphorylation incubated for 30 mins prior to TNFalpha induction measured after 20 mins. The class given is cell-based. Summed up: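 SW1353 cells were stimulated with TNFa, and the read-out was inhibition of phosphorylation of the downstream substrate c-Jun. Values are the mean of at least three experiments.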

For the next data set, the target named is Cytochrome P450 2C9 (Homo sapiens, UniProt P11712). The data set can be described thus: Inhibition of CYP2C9 (unknown origin). The class given is ADME.
In data set [3] the target is Mitogen-activated protein kinase 8 (Homo sapiens, UniProt P45983).
In data set [4] the target is Cyclin-dependent kinase 2/cyclin E1 (Homo sapiens, UniProt P24941). The data set can be described thus: Inhibition of human recombinant CDK2/GST-tagged cyclin E expressed in baculovirus infected insect cells assessed as inhibition of 6XHis-tagged retinoblastoma protein (386 to 928) phosphorylation after 30 mins by scintillation counting analysis in presence of [gamma-33P]-ATP. Summed up: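 CDK2 activity was measured as phosphorylation of a 6-histidine-tagged truncated retinoblastoma protein (amino acids 386–928) using [γ-33P]ATP.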

The target in data set [5] is T1, Mitogen-activated protein kinase 9. Briefly: Ratio of IC50 for human JNK2 in presence of human serum to IC50 for human JNK2 in absence of human serum.
Target sequence in this assay (P45984 whole entry, looked up): as the sequence (P45984 whole entry) above
For data set [6], the target named is Cyclin-dependent kinase 1/cyclin B1 (Homo sapiens, UniProt P06493). The data set can be described thus: Inhibition of human recombinant human CDK1/GST-tagged cyclin B expressed in baculovirus infected insect cells assessed as inhibition of 6XHis-tagged retinoblastoma protein (386 to 928) phosphorylation after 30 mins by scintillation counting analysis in presence of [gamma-33P]-ATP.

A further data set addresses MAP kinase p38 (Homo sapiens, UniProt O15264+Q15759+Q16539+P53778). The data set can be described thus: Inhibition of p38 (unknown origin). The class given is protein assay.
For data set [7], the target named is Mitogen-activated protein kinase 10 (Homo sapiens, UniProt P53779). Briefly: Inhibition of human JNK3 assessed as inhibition of GST-tagged ATF2 (19 to 96) phosphorylation incubated for 10 mins prior to substrate addition measured after 30 mins by scintillation counting analysis in presence of [gamma-33P]-ATP.
The target of data set [8] is Cyclin-dependent kinase 4/cyclin D1 (Homo sapiens, UniProt P11802). Briefly: Inhibition of human recombinant human GST-tagged CDK4/cyclin D1 expressed in baculovirus infected insect cells assessed as inhibition of 6XHis-tagged retinoblastoma protein (386 to 928) phosphorylation after 30 mins by scintillation counting analysis in presence of [gamma-33P]-ATP.
A short description of data set [9]: Clearance in human liver microsomes. The class given is ADME, Microsome. As to conditions: read-out: CLH. Summed up:
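Intrinsic clearance was measured in vitro in human liver microsomes and expressed per mg microsomal protein.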
For orientation: Microsomes from liver hold many membrane-bound enzymes, among them those of drug oxidation.

One may read the IC50 as the concentration at which inhibition is half-maximal.

Mitogen-activated protein kinase 8, sequence (P45983 whole entry, the tested form may be a part): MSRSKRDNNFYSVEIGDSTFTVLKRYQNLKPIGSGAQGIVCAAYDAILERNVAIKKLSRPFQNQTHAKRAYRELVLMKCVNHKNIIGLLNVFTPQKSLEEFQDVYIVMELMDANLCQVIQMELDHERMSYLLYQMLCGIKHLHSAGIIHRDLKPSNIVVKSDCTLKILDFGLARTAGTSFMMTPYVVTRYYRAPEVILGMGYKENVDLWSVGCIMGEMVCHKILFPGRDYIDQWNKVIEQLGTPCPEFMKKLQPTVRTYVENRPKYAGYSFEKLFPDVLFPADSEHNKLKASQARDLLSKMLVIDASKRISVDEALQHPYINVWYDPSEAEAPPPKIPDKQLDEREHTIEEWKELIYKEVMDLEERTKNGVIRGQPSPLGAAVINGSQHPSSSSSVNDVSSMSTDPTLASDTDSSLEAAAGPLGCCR
Cytochrome P450 2C9, sequence (P11712 whole entry): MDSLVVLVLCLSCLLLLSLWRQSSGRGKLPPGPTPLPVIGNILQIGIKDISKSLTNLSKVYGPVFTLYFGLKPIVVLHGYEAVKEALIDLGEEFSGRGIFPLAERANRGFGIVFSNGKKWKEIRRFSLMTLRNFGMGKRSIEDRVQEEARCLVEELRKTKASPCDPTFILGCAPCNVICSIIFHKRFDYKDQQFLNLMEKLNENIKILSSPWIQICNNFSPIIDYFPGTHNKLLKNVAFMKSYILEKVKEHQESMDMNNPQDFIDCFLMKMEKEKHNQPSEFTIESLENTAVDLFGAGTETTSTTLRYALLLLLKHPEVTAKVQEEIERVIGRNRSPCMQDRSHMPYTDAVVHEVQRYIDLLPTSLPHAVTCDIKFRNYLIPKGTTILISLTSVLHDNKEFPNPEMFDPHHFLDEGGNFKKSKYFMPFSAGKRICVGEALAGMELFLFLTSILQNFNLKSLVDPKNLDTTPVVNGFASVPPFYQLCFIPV
Cyclin-dependent kinase 1/cyclin B1, sequence (P06493 whole entry): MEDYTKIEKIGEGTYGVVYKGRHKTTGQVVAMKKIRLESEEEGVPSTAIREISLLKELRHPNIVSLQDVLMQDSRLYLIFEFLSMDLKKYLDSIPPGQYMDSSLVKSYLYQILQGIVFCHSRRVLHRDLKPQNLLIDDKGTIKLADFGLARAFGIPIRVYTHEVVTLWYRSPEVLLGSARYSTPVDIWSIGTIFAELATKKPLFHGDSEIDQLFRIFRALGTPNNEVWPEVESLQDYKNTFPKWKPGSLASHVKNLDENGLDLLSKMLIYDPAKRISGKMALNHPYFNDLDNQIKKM
Cyclin-dependent kinase 1/cyclin B1, sequence (P14635 whole entry, further chain): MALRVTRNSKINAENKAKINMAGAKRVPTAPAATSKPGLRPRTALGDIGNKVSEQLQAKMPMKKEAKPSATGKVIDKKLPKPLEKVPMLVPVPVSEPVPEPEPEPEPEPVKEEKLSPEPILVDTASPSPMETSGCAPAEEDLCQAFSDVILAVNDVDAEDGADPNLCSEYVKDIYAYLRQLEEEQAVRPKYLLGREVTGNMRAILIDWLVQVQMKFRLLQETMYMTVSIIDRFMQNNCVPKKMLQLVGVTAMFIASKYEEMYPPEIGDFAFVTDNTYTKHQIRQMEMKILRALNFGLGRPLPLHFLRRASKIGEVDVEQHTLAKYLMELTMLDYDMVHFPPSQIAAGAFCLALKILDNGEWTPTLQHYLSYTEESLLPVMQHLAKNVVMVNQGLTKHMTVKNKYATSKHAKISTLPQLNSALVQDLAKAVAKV
Cyclin-dependent kinase 4/cyclin D1, sequence (P11802 whole entry): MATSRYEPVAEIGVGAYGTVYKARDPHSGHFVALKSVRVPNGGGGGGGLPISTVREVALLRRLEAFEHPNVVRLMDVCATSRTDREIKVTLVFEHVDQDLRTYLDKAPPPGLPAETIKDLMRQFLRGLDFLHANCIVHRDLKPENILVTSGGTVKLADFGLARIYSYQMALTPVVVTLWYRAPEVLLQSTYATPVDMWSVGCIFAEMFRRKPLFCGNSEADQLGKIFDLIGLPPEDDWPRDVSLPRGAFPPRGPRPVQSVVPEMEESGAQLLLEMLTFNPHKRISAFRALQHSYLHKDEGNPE
Cyclin-dependent kinase 4/cyclin D1, sequence (P24385 whole entry, further chain): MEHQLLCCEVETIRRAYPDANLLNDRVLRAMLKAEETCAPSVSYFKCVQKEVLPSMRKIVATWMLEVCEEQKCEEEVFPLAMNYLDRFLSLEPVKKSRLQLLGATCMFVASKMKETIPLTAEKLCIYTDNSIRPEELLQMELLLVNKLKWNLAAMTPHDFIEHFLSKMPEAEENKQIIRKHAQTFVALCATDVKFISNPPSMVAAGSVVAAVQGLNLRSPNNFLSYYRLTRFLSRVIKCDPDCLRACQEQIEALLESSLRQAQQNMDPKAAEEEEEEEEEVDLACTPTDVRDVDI
Mitogen-activated protein kinase 10, sequence (P53779 whole entry): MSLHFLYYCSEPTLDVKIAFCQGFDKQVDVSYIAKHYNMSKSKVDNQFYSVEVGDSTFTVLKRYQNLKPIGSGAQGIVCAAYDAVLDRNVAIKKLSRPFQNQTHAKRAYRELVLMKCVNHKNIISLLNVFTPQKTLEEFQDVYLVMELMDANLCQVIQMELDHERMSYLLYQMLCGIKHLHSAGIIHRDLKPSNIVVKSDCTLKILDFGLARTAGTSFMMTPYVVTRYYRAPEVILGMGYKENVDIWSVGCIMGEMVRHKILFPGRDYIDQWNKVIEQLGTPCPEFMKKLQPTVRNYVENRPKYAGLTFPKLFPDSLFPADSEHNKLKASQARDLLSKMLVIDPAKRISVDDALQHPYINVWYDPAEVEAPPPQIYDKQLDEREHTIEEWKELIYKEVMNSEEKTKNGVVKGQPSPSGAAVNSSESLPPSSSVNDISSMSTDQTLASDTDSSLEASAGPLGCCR

As to `CC(=O)N[C@H]1CC[C@H](Nc2nccc(-n3nnc4ccccc43)n2)CC1`, the IC50 in the data set on HCT-116 is 16000 nM; in data set [1] it was 230 nM; in data set [2], 1500 nM; against Cytochrome P450 2C9 it was 39 nM; in data set [3], 39 nM; in [4], 570 nM. Further, in the data set listed under Homo sapiens, the Ratio IC50 came to 4.
For `CS(=O)(=O)NCCCOc1cccc2c1cnn2-c1ccnc(N[C@H]2CC[C@H](O)CC2)n1`, the Ratio IC50 in [5] stood at 17. In addition, the IC50 in data set [1] came to 246 nM; in data set [2], 1100 nM; in data set [3] it was 56 nM.
The corresponding values for `CS(=O)(=O)CCOc1cccc2c1cnn2-c1ccnc(N[C@H]2CC[C@H](O)CC2)n1` are 4, 151 nM, 980 nM and 33 nM.
The corresponding values for `CC(C)(O)[C@H]1CC[C@H](Nc2nccc(-n3ncc4c(OCCCS(C)(=O)=O)cccc43)n2)CC1` are 18, 21 nM, 240 nM and 4 nM.
Turning to `c1ccc2c(c1)nnn2-c1ccnc(NC2CCCCC2)n1`, the Ratio IC50 in the data set filed under Homo sapiens amounted to 4. The IC50 in data set [1] was determined as 390 nM; in data set [3], 100 nM; in data set [4], 2700 nM.
For `CS(=O)(=O)N[C@H]1CC[C@H](Nc2nccc(-n3nnc4ccccc43)n2)CC1`, the IC50 was 2300 nM with HCT-116; 1520 nM in data set [6]; greater than 10000 nM at MAP kinase p38; 114 nM in data set [7]; 910 nM in data set [8]; 97 nM in data set [1]. Besides, the IC50 amounted to 1300 nM in data set [2], 24 nM in data set [3] and 300 nM in data set [4]. In the data set listed under Homo sapiens, the Ratio IC50 amounted to 4.
Regarding `O=C([C@H]1CC[C@H](Nc2nccc(-n3nnc4ccccc43)n2)CC1)N1CCCC1`, the IC50 was greater than 30000 nM in the data set with HCT-116; 400 nM in data set [1]; 3300 nM in data set [2]; 120 nM in data set [3]; greater than 6200 nM in [4]. For the same compound, in the data set filed under Homo sapiens, the Ratio IC50 was 4.
In the case of `O[C@H]1CC[C@H](Nc2nccc(-c3c[nH]c4ccccc34)n2)CC1`, the IC50 was 720 nM in data set [1], 8200 nM in data set [2] and 140 nM in data set [3].
Consider `CS(=O)(=O)CCCOc1cccc2c1ccn2-c1ccnc(N[C@H]2CC[C@H](C(=O)N3CCC(F)(F)CC3)CC2)n1`, for which, in data set [5], the Ratio IC50 worked out at 4.2. Further, the results for the IC50 in data set [1], in data set [2] and in data set [3] were 51 nM, 1400 nM and 16 nM, respectively. In data set [9], the microsomal CLint was found to be 283 µL/min/mg.
Consider `CN(C)S(=O)(=O)N[C@H]1CC[C@H](Nc2nccc(-n3nnc4ccccc43)n2)CC1`, for which the IC50 amounted to 22000 nM in the data set on HCT-116; 76 nM in data set [1]; 4900 nM in [2]; 19 nM in [3]; 1700 nM in data set [4]. Also, the Ratio IC50 in the data set listed under Homo sapiens stood at 4.
As to `OCCCOc1cccc2c1cnn2-c1ccnc(N[C@H]2CC[C@H](O)CC2)n1`, in data set [5], the Ratio IC50 came to 28. Also, the IC50 in data set [1] amounted to 139 nM; in data set [2], 960 nM; in data set [3] it was 24 nM.
On to `CS(=O)(=O)CCCOc1cccc2c1ccn2-c1ccnc(N[C@H]2CC[C@H](C(=O)N3CC[C@@H](O)C3)CC2)n1`, for which, in data set [5], the Ratio IC50 is 2.6. Further, the IC50 in data set [1] worked out at 47 nM; in data set [2], 1100 nM; in data set [3] it was 9.7 nM. Moreover, in data set [9], the microsomal CLint is 19 µL/min/mg.
Take `OCC(O)COc1cccc2c1cnn2-c1ccnc(N[C@H]2CC[C@H](O)CC2)n1` (stereo partly specified): the Ratio IC50 in data set [5] worked out at 5.7. Also, the results for the IC50 in [1], in [2] and in data set [3] were 194 nM, 2000 nM and 34 nM, respectively.
For `O[C@H]1CC[C@H](Nc2nccc(N3CCc4ccccc43)n2)CC1`, the IC50 in data set [1] came out at 2900 nM; in data set [3], 770 nM.
Regarding `CCCOc1cccc2c1cnn2-c1ccnc(N[C@H]2CC[C@H](O)CC2)n1`, in data set [5], the Ratio IC50 was determined as 147. Moreover, the IC50 in data set [1] was 79 nM; in [2], greater than 30000 nM; in data set [3], 12 nM.
For the compound `CS(=O)(=O)CCCOc1cccc2c1ccn2-c1ccnc(N[C@H]2CC[C@H](C(=O)N3CC[C@@H](F)C3)CC2)n1`, the Ratio IC50 in data set [5] stood at 2.5. For the same compound, the figures for the IC50 in [1], in [2] and in data set [3] were 64 nM, 590 nM and 14 nM, respectively. Moreover, the microsomal CLint in [9] was 175 µL/min/mg.
Take `O[C@H]1CC[C@H](Nc2nccc(-c3nnc4ccccn34)n2)CC1`: the IC50 stood at 1200 nM in [1], 12000 nM in [2] and 570 nM in data set [3].
With `COc1cccc2c1cnn2-c1ccnc(N[C@H]2CC[C@H](O)CC2)n1`, in data set [5], the Ratio IC50 came out at 37. The IC50 in data set [2] was 3100 nM.
As to `CCN(CC)C(=O)[C@H]1CC[C@H](Nc2nccc(-n3ccc4c(OCCCS(C)(=O)=O)cccc43)n2)CC1`, in data set [5], the Ratio IC50 was 4.6. Moreover, the half-maximal inhibitory concentration (IC50) in data set [1] is 57 nM; in data set [2], 580 nM; in data set [3], 14 nM. Also, the microsomal CLint in data set [9] turned out to be 609 µL/min/mg.
On to `CC(C)(O)[C@H]1CC[C@H](Nc2nccc(-n3ccc4c(OCCCS(C)(=O)=O)cccc43)n2)CC1`, for which the Ratio IC50 in [5] stood at 6.3. Moreover, the figures for the IC50 in [1], in data set [2] and in data set [3] were 27 nM, 350 nM and 4 nM, respectively.
Turning to `COC1CCN(C(=O)[C@H]2CC[C@H](Nc3nccc(-n4ccc5c(OCCCS(C)(=O)=O)cccc54)n3)CC2)CC1`, the Ratio IC50 in data set [5] is 2.9. In addition, the values for the IC50 in data set [1], in [2] and in data set [3] were 28 nM, 1400 nM and 4.7 nM, respectively. In addition, the microsomal CLint in [9] amounted to 141 µL/min/mg.
